Activity calls are given as the source filed them. The calls are words filed in the database; no cut-off is given here.
Experiments:
[1] = biological target: Serine/threonine-protein kinase WNK1 (Homo sapiens) (UniProt Q9H4A3); test: Inhibition of human WNK1 (1 to 491 residues) using myelin basic protein as substrate measured after 120 mins in presence of [gamma33P]ATP by scintillation counting method
[2] = biological target: Tyrosine-protein kinase HCK (Homo sapiens) (UniProt P08631); test: Inhibition of recombinant human activated HCK (230 to 497 residues) at 10 uM using GGMEDIYFEFMGGKKK as substrate measured after 40 mins in presence of [gamma33P]ATP by scintillation counting method
[3] = biological target: Serine/threonine-protein kinase 33 (Homo sapiens) (UniProt Q9BYT3); test: Inhibition of recombinant full-length human STK33 at 10 uM using myelin basic protein as substrate measured after 40 mins in presence of [gamma33P]ATP by scintillation counting method
[4] = biological target: Casein kinase II subunit alpha' (CK2alpha2, Homo sapiens) (UniProt P19784); test: Inhibition of recombinant full length human CK2alpha2 at 10 uM using RRRDDDSDDD as substrate measured after 40 mins in presence of [gamma33P]ATP by scintillation counting method
[5] = biological target: Ribosomal protein S6 kinase alpha-4 (Homo sapiens) (UniProt O75676); test: Inhibition of recombinant human MSK2 (2 to end residues) at 10 uM using GRPRTSSFAEGKK as substrate measured after 40 mins in presence of [gamma33P]ATP by scintillation counting method
[6] = biological target: Protein kinase C zeta type (Homo sapiens) (UniProt Q05513); test: Inhibition of recombinant human PKCzeta (2 to end residues) at 10 uM using ERMRPRKRQGSVRRRV as substrate measured after 40 mins in presence of [gamma33P]ATP by scintillation counting method
[7] = system: Angiopoietin-1 receptor (Homo sapiens), Q02763 [Q939H,Q940H,R849W]; test: Inhibition of human Tie2 Q939H/Q940H/R849W mutant (771 to end residues) using EFPIYDFLPAKKK as substrate measured after 40 mins in presence of [gamma33P]ATP by scintillation counting method
[8] = biological target: Insulin receptor (Homo sapiens) (UniProt P06213); test: Inhibition of recombinant human activated IR (1005 to 1310 residues) at 10 uM using KKKSPGEYVNIEFG as substrate measured after 40 mins in presence of [gamma33P]ATP by scintillation counting method
[9] = biological target: Death-associated protein kinase 3 (Homo sapiens) (UniProt O43293); test: Inhibition of human ZIPK (1 to 290 residues) using KKLNRTLSFAEPG as substrate measured after 40 mins in presence of [gamma33P]ATP by scintillation counting method
[10] = biological target: Bromodomain and PHD finger-containing protein 3 (Homo sapiens) (UniProt Q9ULD4); test: Binding affinity to human N-terminal His-tagged BRPF3 assessed as change in melting temperature at 10 uM by SYPRO orange dye-based fluorescence assay
Method in brief: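 Thermal shift with His-tagged human bromodomain at 2 μM final in 10 mM HEPES pH 7.5, 500 mM NaCl. Compound at 10 μM final with 0.1% DMSO; SYPRO Orange at 1:1000. Equilibrated 3 min at 25 °C, then heated from 25 to 95 °C at 1 °C/min. Melting temperature shift taken from fluorescence; at least duplicate.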

[11] = biological target: Serine/threonine-protein kinase D3 (Homo sapiens) (UniProt O94806); test: Inhibition of recombinant full-length human PKD3 at 10 uM using KKLRRTLSVA as substrate measured after 40 mins in presence of [gamma33P]ATP by scintillation counting method
[12] = system: Serine/threonine-protein kinase D1 (Homo sapiens), Q15139 [UNDEFINED MUTATION]; test: Inhibition of recombinant full-length human PKCmu R135A mutant at 10 uM using KKLNRTLSVA as substrate measured after 40 mins in presence of [gamma33P]ATP by scintillation counting method
[13] = biological target: Serine/threonine-protein kinase Nek3 (Homo sapiens) (UniProt P51956); test: Inhibition of recombinant full-length human NEK3 at 10 uM using myelin basic protein as substrate measured after 40 mins in presence of [gamma33P]ATP by scintillation counting method
[14] = biological target: STE20-like serine/threonine-protein kinase (Homo sapiens) (UniProt Q9H2G2); test: Inhibition of human SLK (1 to 373 residues) using RLGRDKYKTLRQIRQ as substrate measured after 40 mins in presence of [gamma33P]ATP by scintillation counting method
Method in brief: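 Kinase panel of 422 kinases screened by Eurofins KinaseProfiler at a single test-compound concentration of 10 µM.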

[15] = biological target: Phosphatidylinositol 4-phosphate 5-kinase type-1 alpha (Homo sapiens) (UniProt Q99755); test: Inhibition of recombinant full-length human PIP5K1alpha at 10 uM using phosphatidylinositol 4-phosphate as substrate measured after 40 mins by HTRF assay
[16] = biological target: CDC7/Cyclin B1 (Homo sapiens) (UniProt P14635+O00311); test: Inhibition of recombinant full-length human CDC7/cyclinB1 at 10 uM using Histone H1 as substrate measured after 120 mins in presence of [gamma33P]ATP by scintillation counting method; format: protein-complex assay
[17] = biological target: E3 ubiquitin-protein ligase TRIM33 (Homo sapiens) (UniProt Q9UPN9); test: Binding affinity to human partial length TRIM33 (D882 to A1087 residues) expressed in bacterial expression system at 1 uM by BROMOscan assay
Method in brief: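 BROMOscan bromodomain cross-screen run by an outside service, compound at 1 µM against 32 recombinant bromodomains. Binding given as percent of control.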

[18] = biological target: Leucine-rich repeat serine/threonine-protein kinase 2 (Homo sapiens) (UniProt Q5S007); test: Inhibition of recombinant human LRRK2 (970 to end residues) at 10 uM using RLGRDKYKTLRQIRQ as substrate measured after 40 mins in presence of [gamma33P]ATP by scintillation counting method
[19] = biological target: Casein kinase II subunit alpha (Homo sapiens) (UniProt P68400); test: Inhibition of recombinant full length human CK2alpha1 at 10 uM using RRRDDDSDDD as substrate measured after 40 mins in presence of [gamma33P]ATP by scintillation counting method
[20] = biological target: Bone morphogenetic protein receptor type-1B (Homo sapiens) (UniProt O00238); test: Inhibition of recombinant human ALK6 (148 to end residues) at 10 uM using casein as substrate measured after 40 mins in presence of [gamma33P]ATP by scintillation counting method
[21] = system: Tyrosine-protein kinase ABL1 (Homo sapiens), P00519 [Y253F]; test: Inhibition of recombinant human ABL Y253F mutant (27 to end residues) at 10 uM using EAIYAAPFAKKK as substrate measured after 40 mins in presence of [gamma33P]ATP by scintillation counting method
[22] = system: PI3-kinase p110-alpha/p85-alpha (Homo sapiens), P27986+P42336 [E542K]; test: Inhibition of recombinant full-length mouse PI3K p110alpha/p85alpha E542K mutant at 10 uM using phosphatidylinositol-4, 5-bisphosphate as substrate measured after 40 mins by HTRF assay; format: protein-complex assay

Chain of Serine/threonine-protein kinase 33 (Homo sapiens) (Q9BYT3 whole entry, looked up): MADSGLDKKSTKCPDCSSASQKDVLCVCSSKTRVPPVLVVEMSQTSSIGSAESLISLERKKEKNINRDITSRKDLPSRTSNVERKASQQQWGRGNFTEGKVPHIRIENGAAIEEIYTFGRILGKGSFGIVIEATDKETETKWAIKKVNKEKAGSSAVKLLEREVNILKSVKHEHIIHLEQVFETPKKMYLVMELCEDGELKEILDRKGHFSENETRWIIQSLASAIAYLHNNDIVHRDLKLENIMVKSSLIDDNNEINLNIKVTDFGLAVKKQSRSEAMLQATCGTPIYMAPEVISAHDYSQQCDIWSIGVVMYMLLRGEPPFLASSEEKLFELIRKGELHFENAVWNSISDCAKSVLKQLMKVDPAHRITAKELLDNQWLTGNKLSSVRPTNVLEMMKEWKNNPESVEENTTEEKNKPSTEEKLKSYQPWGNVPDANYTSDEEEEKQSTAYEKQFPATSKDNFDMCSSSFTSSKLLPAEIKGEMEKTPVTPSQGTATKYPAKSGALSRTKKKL
Chain of Death-associated protein kinase 3 (Homo sapiens) (O43293 whole entry, looked up, the tested form may be a part): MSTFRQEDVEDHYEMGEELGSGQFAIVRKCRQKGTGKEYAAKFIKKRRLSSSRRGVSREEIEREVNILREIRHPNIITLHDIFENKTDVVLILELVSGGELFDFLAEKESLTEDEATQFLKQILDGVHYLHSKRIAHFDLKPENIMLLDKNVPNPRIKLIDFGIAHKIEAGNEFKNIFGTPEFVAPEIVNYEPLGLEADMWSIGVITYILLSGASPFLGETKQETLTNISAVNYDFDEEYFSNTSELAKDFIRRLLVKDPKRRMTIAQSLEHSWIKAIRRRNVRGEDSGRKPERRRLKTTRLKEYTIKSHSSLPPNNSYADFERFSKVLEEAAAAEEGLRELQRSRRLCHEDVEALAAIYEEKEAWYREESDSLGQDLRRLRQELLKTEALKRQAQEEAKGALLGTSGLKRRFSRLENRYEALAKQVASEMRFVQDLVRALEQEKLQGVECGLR
Chain of STE20-like serine/threonine-protein kinase (Homo sapiens) (Q9H2G2 whole entry, looked up, the tested form may be a part): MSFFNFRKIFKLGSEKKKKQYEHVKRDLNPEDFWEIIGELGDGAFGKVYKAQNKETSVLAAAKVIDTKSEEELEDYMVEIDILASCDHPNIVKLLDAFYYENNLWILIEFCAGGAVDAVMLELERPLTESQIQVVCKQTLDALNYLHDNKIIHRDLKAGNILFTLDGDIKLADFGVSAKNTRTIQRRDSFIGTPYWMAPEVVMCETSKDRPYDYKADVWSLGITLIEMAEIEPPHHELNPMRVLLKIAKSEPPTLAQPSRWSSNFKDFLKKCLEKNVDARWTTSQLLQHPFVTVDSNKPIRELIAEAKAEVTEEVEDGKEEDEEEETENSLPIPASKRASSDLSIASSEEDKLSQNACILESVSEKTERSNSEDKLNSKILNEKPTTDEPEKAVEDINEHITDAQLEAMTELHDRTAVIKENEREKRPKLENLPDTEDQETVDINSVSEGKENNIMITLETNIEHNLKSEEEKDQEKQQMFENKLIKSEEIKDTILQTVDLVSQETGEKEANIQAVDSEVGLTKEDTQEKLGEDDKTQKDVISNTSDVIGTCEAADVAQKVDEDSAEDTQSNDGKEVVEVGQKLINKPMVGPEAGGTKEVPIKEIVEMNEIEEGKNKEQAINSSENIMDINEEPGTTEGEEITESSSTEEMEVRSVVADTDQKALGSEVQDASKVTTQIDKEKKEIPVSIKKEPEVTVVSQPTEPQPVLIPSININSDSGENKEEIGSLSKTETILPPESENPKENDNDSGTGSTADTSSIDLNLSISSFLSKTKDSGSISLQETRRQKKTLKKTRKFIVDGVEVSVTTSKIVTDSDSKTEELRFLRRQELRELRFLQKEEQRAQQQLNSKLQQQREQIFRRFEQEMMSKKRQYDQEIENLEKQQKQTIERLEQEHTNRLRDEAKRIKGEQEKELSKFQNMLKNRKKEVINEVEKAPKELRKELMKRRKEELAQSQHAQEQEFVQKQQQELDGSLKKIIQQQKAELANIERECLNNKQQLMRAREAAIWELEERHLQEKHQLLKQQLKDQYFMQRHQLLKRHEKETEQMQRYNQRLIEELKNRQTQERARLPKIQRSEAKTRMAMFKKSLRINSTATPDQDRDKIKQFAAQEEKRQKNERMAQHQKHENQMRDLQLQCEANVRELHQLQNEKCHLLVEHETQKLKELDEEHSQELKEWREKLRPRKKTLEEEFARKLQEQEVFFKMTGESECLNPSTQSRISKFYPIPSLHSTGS
Chain of Serine/threonine-protein kinase WNK1 (Homo sapiens) (Q9H4A3 whole entry, looked up, the tested form may be a part): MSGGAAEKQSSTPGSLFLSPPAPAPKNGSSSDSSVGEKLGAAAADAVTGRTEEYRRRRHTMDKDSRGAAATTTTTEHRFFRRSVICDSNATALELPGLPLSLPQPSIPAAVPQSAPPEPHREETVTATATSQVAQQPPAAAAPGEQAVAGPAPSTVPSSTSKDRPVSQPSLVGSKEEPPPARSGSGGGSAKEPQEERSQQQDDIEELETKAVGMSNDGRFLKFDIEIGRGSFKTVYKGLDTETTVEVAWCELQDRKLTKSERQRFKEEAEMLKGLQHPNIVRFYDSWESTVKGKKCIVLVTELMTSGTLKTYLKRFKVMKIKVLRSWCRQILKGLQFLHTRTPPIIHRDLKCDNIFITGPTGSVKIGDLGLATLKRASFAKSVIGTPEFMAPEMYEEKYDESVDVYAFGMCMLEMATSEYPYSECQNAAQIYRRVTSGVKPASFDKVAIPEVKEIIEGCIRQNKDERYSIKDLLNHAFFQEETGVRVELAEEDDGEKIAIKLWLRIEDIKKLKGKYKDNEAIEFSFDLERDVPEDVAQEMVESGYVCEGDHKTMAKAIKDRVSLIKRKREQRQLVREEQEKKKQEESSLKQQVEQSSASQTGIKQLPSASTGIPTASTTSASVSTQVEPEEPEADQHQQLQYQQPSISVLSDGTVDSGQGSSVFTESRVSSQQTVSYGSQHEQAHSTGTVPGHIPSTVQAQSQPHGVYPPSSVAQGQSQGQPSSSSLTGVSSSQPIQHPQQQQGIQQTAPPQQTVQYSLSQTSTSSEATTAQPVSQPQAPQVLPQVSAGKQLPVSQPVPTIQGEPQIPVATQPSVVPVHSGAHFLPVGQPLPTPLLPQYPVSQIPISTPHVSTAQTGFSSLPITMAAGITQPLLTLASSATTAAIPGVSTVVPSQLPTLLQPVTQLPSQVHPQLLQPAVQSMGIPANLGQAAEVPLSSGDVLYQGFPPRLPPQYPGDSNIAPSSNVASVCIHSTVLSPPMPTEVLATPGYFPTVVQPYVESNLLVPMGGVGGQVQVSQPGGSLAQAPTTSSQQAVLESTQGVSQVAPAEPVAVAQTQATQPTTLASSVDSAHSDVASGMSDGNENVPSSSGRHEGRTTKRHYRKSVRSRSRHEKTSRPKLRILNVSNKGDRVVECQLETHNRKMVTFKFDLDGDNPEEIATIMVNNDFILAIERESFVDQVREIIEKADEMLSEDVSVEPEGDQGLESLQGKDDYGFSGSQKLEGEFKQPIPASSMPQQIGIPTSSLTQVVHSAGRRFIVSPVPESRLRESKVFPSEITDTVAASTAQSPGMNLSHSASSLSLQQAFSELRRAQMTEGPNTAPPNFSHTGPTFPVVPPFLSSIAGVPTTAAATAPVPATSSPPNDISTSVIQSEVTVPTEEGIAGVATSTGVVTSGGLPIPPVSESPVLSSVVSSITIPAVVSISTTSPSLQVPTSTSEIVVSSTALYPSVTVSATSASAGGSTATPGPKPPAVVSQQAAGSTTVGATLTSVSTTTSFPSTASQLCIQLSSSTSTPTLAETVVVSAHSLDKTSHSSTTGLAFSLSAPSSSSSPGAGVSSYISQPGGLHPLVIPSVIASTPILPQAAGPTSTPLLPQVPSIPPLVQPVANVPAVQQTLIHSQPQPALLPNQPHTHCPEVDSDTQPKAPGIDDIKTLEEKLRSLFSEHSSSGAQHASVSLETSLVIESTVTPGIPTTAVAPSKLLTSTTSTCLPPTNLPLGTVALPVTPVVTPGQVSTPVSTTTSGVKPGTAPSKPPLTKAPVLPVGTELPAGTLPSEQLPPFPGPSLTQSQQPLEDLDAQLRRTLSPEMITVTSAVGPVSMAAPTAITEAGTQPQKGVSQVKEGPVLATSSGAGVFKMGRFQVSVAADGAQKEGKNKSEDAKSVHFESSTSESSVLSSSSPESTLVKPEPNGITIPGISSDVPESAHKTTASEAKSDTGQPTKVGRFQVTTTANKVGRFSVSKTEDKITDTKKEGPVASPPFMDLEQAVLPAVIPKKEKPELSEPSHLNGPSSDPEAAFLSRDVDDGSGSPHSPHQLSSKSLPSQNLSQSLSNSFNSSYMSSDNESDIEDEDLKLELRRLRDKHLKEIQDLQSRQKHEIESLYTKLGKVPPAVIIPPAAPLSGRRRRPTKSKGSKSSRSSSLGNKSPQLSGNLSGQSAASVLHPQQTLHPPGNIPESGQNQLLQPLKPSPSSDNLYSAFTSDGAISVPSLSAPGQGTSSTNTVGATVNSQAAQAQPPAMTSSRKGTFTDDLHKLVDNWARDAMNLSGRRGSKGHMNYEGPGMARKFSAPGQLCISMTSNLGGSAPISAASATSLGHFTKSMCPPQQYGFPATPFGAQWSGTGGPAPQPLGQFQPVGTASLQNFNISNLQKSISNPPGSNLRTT
Chain of Casein kinase II subunit alpha (Homo sapiens) (P68400 whole entry, looked up): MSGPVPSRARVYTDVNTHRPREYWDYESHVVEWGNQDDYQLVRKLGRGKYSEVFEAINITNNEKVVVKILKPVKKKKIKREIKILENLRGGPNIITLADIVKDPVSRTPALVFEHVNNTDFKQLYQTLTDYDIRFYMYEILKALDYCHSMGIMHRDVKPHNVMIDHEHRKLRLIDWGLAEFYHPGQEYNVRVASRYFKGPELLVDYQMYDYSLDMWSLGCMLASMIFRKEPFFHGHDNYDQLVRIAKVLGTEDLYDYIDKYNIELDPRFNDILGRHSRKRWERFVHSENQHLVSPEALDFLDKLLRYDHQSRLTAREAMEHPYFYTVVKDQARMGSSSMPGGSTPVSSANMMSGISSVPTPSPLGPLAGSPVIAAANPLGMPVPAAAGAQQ

SMILES: CN1C[C@H](Nc2nc3cc[nH]c3c(=O)n2C)C[C@H](c2ccc3c(c2)OCCO3)C1
- inhibition [1]: inactive
- inhibition [2]: inactive
- inhibition [3]: inactive
- inhibition [4]: inactive
- inhibition [5]: inactive
- inhibition [6]: inactive
- inhibition [7]: inactive
- inhibition [8]: inactive
- inhibition [9]: inactive
- ΔTm [10]: 1.7 °C
- inhibition [11]: inactive
- inhibition [12]: inactive
- inhibition [13]: inactive
- inhibition [14]: inactive
- inhibition [15]: inactive
- inhibition [16]: inactive
- Activity [17]: inactive
- inhibition [18]: inactive
- inhibition [19]: inactive
- inhibition [20]: inactive
- inhibition [21]: inactive
- inhibition [22]: inactive

From ChEMBL document CHEMBL4350961, “Discovery of Pyrrolo[3,2- d]pyrimidin-4-one Derivatives as a New Class of Potent and Cell-Active Inhibitors of P300/CBP-Associated Factor Bromodomain” (J Med Chem, 2019)
